Test results from ChEMBL document CHEMBL3392997, “Interconversion of Functional Activity by Minor Structural Alterations in Nonpeptide AT2 Receptor Ligands” (ACS Med Chem Lett, 2015).
Calls of active or inactive are those of the source. No cut-off for these calls is given here.

Columns and labels:
[1] = biological target: T1, Type-2 angiotensin II receptor (Homo sapiens) (UniProt P50052); assay: Agonist activity at AT2 receptor (unknown origin) expressed in NG108-15 cells assessed as induction of neurite outgrowth at 100 nM after 3 days by phase contrast microscopy; format: cell-based
T1 sequence (whole entry): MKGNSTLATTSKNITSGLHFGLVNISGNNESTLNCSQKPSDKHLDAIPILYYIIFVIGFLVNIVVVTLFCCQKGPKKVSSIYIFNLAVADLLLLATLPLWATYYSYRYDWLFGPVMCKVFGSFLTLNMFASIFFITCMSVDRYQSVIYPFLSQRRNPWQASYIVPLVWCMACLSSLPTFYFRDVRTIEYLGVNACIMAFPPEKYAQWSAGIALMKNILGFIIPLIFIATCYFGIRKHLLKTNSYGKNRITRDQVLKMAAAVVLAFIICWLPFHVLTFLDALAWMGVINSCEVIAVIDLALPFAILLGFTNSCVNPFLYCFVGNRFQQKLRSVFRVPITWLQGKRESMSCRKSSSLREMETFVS
How it was run: (§1)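 Undifferentiated NG108-15 cells were plated at 3.6×10^4 cells per 35 mm dish and cultured 3 days with agent alone, or with 10 μM PD 123,319 or 100 nM Ang II. Phase-contrast micrographs were taken. A cell with at least one neurite longer than its cell body scored positive, expressed as percent of total cells counted (at least 400). Two-way ANOVA.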

[2] = biological target: T1, Type-2 angiotensin II receptor (Homo sapiens); assay: Antagonist activity against AT2 receptor (unknown origin) expressed in NG108-15 cells assessed as reduction in angiotension-2-induced neurite outgrowth at 10 nM after 3 days by phase contrast microscopy; format: cell-based; how it was run: as §1
[3] = biological target: T1, Type-2 angiotensin II receptor (Homo sapiens); assay: Agonist activity at AT2 receptor (unknown origin) expressed in NG108-15 cells assessed as induction of neurite outgrowth at 10 nM after 3 days by phase contrast microscopy; format: cell-based; how it was run: as §1
[4] = biological target: T1, Type-2 angiotensin II receptor (Homo sapiens); conditions: NG108-15, 10 uM
[5] = biological target: T1, Type-2 angiotensin II receptor (Homo sapiens); assay: Agonist activity at AT2 receptor (unknown origin) expressed in NG108-15 cells assessed as induction of neurite outgrowth at 10 nM after 3 days in presence of 10 uM AT2 receptor antagonist PD 123,319 by phase contrast microscopy; format: cell-based; how it was run: as §1
[6] = biological target: T2, Type-1 angiotensin II receptor A (Rattus norvegicus, UniProt P25095); assay: Displacement of [125I]-Ang II from AT1 receptor in rat liver membranes after 2 hrs by gamma-counting method; format: cell membranes, Membrane
T2 sequence (P25095 whole entry): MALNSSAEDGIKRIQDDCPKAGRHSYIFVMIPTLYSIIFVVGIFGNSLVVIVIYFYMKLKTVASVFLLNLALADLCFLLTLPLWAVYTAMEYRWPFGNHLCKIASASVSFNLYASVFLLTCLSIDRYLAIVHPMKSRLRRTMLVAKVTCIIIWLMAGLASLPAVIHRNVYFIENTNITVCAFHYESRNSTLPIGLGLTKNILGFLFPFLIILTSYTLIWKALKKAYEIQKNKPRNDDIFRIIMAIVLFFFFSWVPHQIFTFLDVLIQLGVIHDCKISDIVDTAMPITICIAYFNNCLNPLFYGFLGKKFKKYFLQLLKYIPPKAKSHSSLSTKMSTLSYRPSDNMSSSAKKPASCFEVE

[7] = Binding affinity to AT2 receptor (unknown origin)
[8] = biological target: T3, Type-1 angiotensin II receptor (Homo sapiens, UniProt P30556); assay: Displacement of [125I]-[Sar1,Leu8]angiotensin II from human AT1 receptor expressed in african green monkey COS7 cells; format: cell-based, COS-7
T3 sequence (P30556 whole entry): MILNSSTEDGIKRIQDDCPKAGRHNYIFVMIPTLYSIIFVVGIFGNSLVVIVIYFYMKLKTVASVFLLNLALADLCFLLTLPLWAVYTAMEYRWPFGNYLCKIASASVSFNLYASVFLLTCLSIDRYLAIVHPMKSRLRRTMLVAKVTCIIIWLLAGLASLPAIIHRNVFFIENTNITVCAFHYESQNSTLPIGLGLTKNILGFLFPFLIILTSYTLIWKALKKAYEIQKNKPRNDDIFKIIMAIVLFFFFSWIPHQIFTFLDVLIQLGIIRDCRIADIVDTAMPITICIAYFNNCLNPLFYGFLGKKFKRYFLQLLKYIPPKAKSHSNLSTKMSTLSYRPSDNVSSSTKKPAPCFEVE

SMILES | Activity [3] | Activity [5] | further results
CCCCOC(=O)NS(=O)(=O)c1ccc(CC(C)C)cc1-c1cccc(Cn2ccnc2)c1 | inactive |  | Activity [1]: inactive; inhibition [2]: Active
Cc1cc(Cn2cnc3c2C[C@@H](C(=O)O)N(C(=O)C(c2ccccc2)c2ccccc2)C3)ccc1N(C)C |  |  | inhibition [4]: Active
CCCCOC(=O)NS(=O)(=O)c1ccc(CC(C)C)cc1-c1ccc(Cn2ccnc2)cc1 | Active | inactive | 
CCCCOC(=O)NS(=O)(=O)c1sc(CC(C)C)cc1-c1ccc(Cn2ccnc2)cc1 [BULOXIBUTID] |  |  | Ki [6]: > 10 µM
CCCCOC(=O)NS(=O)(=O)c1ccc(CC(C)C)cc1-c1ccc(Cn2c(CC)nc3c(C)cc(C)nc32)cc1 |  |  | IC50 [7]: 0.7 nM; IC50 [8]: 2.1 nM
CCCCOC(=O)NS(=O)(=O)c1cc(CC(C)C)ccc1-c1ccc(Cn2ccnc2)cc1 | Active | inactive | 
CCCCOC(=O)NS(=O)(=O)c1cc(CC(C)C)ccc1-c1cccc(Cn2ccnc2)c1 | Active | inactive | 
CCCCOC(=O)NS(=O)(=O)c1ccc(CCC)cc1-c1ccc(Cn2c(CC)nc3c(C)cc(C)nc32)cc1 |  |  | IC50 [7]: 4.2 nM
